This is a sample that favours compounds with a hit; in the whole collection about 1.8% have one here.
Scp-1 inhibitor: Scp-1 (human) phosphatase inhibition. Q9GZU7. Recombinant Scp1, phosphopeptide, malachite green phosphate absorbance. inhibition, % at 20 µM. hit rate 0.88% among 340,000. AID 493091;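 active = inhibition above about 50% at 20 µM, limit read from the data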;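 also: plate controls were DMSO wells with enzyme for no effect and wells lacking enzyme for full effect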
Target sequence (Q9GZU7 76-261 limits assumed): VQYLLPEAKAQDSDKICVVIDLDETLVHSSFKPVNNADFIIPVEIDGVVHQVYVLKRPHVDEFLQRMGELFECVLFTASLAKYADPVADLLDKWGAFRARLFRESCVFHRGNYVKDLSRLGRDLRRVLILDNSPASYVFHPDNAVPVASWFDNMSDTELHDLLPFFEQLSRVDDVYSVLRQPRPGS
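Material – SCP-1 phosphatase catalytic domain, residues 76-261 · Buffer or medium – Acidic Tris acetate buffer with magnesium and detergent · Also added – Phospho 17-mer peptide substrate · Compound – single 20 µM dose, 1% DMSO · Times – 45 min room-temperature reaction, 5 min colour, 30 min stabiliser · Technique – Phosphate-binding colour reagent, absorbance read at 630 nm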
SUMO1-SIM PPI: alters human SUMO1 binding to SIM partners. P63165. SUMO1 binding to a labelled peptide, TR-FRET, 1 h. inhibition, % at 20 µM. hit rate 0.33% among 360,000; in the data active = inhibition above about 37%
Target sequence (P63165 whole entry, looked up): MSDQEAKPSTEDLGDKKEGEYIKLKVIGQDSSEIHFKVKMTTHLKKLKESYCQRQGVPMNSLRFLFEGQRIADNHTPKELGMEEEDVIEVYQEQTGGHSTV
DNMT1 block: blocks human DNA methyltransferase DNMT1; P26358; DNMT1 molecular beacon, Hinp1I cleavage, fluorescence; inhibition (reported as % activation of signal), % at 10 µM; hit rate 0.83% among 360,000; in the data active = inhibition above about 50%
LMPTP block: LMPTP (human) inhibition; P24666; recombinant LMPTP-A, OMFP fluorogenic substrate, fluorescence intensity; inhibition, % at 20 µM; hit rate 0.22% among 360,000; AID 651560;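 active = compounds that cut the enzyme signal by at least half of the control window in the single-dose screen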;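 also: plate controls were DMSO wells with enzyme plus substrate for no effect and substrate without enzyme for full effect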
Target sequence (P24666 whole entry, looked up): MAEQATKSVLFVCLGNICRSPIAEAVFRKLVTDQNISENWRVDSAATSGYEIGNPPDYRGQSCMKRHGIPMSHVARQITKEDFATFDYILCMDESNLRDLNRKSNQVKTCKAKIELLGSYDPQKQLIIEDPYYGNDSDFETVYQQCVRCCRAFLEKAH
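Assay system: LMPTP-A, protein tyrosine phosphatase of low molecular weight / Medium: pH 6.0 Bis-Tris buffer with DTT and Triton X-100 / Schedule: 50 min enzyme reaction at room temperature, protected from light / Measured by: endpoint fluorescence intensity from OMFP dephosphorylation / Read-out basis: % inhibition relative to no-enzyme and uninhibited control wells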
STEP inh: STEP (human) phosphatase inhibition; P54829; recombinant STEP, OMFP fluorogenic substrate, fluorescence; inhibition, % at 20 µM; hit rate 0.25% among 360,000;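 active = inhibition at 20 µM, scaled per plate between control wells, above about 37%, limit read from the data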;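 also: 0% = DMSO with enzyme and substrate and 100% = substrate only without enzyme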
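Assay system: isolated STEP enzyme. Buffer or medium: pH 6.0 Bis-Tris with DTT and Tween 20. Also added: fluorogenic phosphatase substrate OMFP at 25 µM final. Dosing: 20 µM, 1% DMSO. Timing: 20 min reaction, room temperature, in the dark. Measured by: fluorescence intensity, excitation 480 nm, emission 540 nm. Evaluation: normalized % inhibition.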
Scp1 confirm: Scp-1 (human) inhibition, single-dose confirmed | shares compounds with Scp-1 inhibitor | recombinant SCP-1 catalytic domain, phosphate release, malachite green absorbance | inhibition, % at 20 µM | hit rate 61% among 2,500 | AID 540281;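 also: plate controls were DMSO with enzyme for no effect and buffer wells lacking enzyme for full effect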
MG interference: interferes with malachite green readout, flagging false Scp-1 hits; 2,500 tested, under 10 active; apparent inhibition (interference), % at 20 µM; Colorimetric interference counterscreen, malachite green absorbance 630 nm; shares compounds with Scp-1 inhibitor;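 also: compounds added after enzyme reaction finished so only phosphate colour detection is probed; plate controls were DMSO wells with completed Scp-1 reaction for no effect and substrate wells lacking enzyme for full effect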
Scp1 DSF: Scp-1 (human) binding by thermal shift | AID 540329 | Recombinant SCP1, Sypro Orange thermal shift Tm | shares compounds with Scp-1 inhibitor | hit rate 25% among 1,500 | thermal shift relative to vanadate control, % at 40 µM;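 active = substances whose mean melting-temperature shift, as a percentage of the reference inhibitor's shift, reaches about 5.3%, limit read from the data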;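 also: 0% = Tm of DMSO wells and 100% = Tm with sodium orthovanadate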
Numbers without * were called inactive; . = no result shown.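 The calls were made as follows, unless noted: active = inhibition of at least 30% at 20 µM; inactive = the rest.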

SMILES	Scp-1 inhibitor	SUMO1-SIM PPI	DNMT1 block	LMPTP block	STEP inh	Scp1 confirm	MG interference	others
Cc1cc(OCC[N+]2(C)CCCCC2)nc2ccccc12	102.4*	-0.8	6.2	0.0	-3.3	89.9*	-7.9	Scp1 DSF=-20.1
Cc1oc(/N=C/c2cccc3ccccc23)c(C#N)c1C	65.3*	-5.1	40.9	0.6	1.9	-11.1	-8.2
O=C1CCCN1CCCNC(=S)Nc1ccccc1	-7.3	-0.5	3.1	-0.1	5.1	-3.8	-8.7
COc1ccc([C@H]2CC(=O)C=C(c3ccnc4ccc(Cl)cc34)C2)cc1	59.1*	-15.4	-6.4	2.3	-0.7	-3.8	-5.2
COc1ccc(C(=O)N2CCN(C)C(C)C2)cc1OC1CCN(C(C)=O)CC1 (configuration not stated)	-1.8	3.0	-0.2	-0.9	-0.5	.	.
Cc1cc2c(cc1C)NC(c1cccnc1)C1=C(CC(C)(C)CC1=O)N2 (configuration not stated)	-3.3	-6.2	-0.3	-3.4	0.3	.	.
O=[N+]([O-])c1ccc(Nc2ccccc2)c2nonc12	-11.0	-90.2	-9.8	16.0	8.4	.	.
COC(=O)c1ccc(C(=O)Nc2ccc3nc(-c4cccnc4)[nH]c3c2)cc1	-6.7	31.1	-6.4	-0.5	-1.2	.	.
O=C(NCCC1CCCCN1S(=O)(=O)c1cccs1)C(=O)Nc1cccc(F)c1 (configuration not stated)	-12.8	10.5	-3.0	1.4	-1.0	.	.
COc1ccc(-c2[nH][nH]c(=O)c2NC(=O)c2ccccn2)cc1	.	6.0	-13.1	1.6	2.2	.	.
O=C(NCc1ccccc1)NC(=O)c1ccccc1F	-2.0	14.8	-2.3	-1.3	-1.0	.	.
COc1ccc(-c2cc(=O)c3ccc(O)cc3o2)cc1OC	.	-0.8	-0.4	-0.9	-0.3	.	.
COc1ccc2nc(/C(C#N)=C\c3ccc(C(=O)O)cc3)[nH]c2c1	2.5	7.2	-3.3	0.9	-0.4	.	.
Cc1cc(C)n2nc(C(=O)OCC(=O)c3ccccc3)nc2n1	72.9*	1.5	2.8	0.1	2.5	-9.9	-20.6
Cc1[nH]n(-c2ccccc2)c(=O)c1CCO	2.7	-2.7	0.7	0.4	-1.3	.	.
C/C(N)=C(/C#N)C(=O)CSc1nnc(Nc2cccc(C)c2)s1	64.0*	10.4	23.0	8.1	2.6	74.3*	-4.6	Scp1 DSF=-1.9
CCOc1ccc(/C=C2\SC(=S)N(CCC(=O)Nc3cccc(C(=O)O)c3)C2=O)cc1	85.5*	-15.8	0.1	73.6*	54.4*	60.7*	-19.7	Scp1 DSF=37.3*
CCSC1=N/C(=C\c2ccc(OC)cc2)C(=O)N1	50.1*	-13.2	3.7	-1.4	-1.9	1.7	-3.2
CS(=O)(=O)c1ccc(-c2sc3cc4c(cc3c2C(=O)NN2CCOCC2)OCO4)cc1	100.6*	-18.4	5.5	-0.7	-1.3	85.8*	-6.5	Scp1 DSF=-19.6
COc1cc([N+](=O)[O-])ccc1NC(=S)NNC(=O)c1ccc2c(c1)OCO2	-7.6	-31.8	-0.6	-1.5	0.3	.	.
CCNC(=O)N1C[C@H]2CON(C)[C@H]2C[C@H]1c1ccccc1Br	.	-0.2	1.5	-1.1	1.8	.	.
Cc1ccccc1NC(=O)C1c2cccc[n+]2CC(=O)N1c1c(C)cccc1C (configuration not stated)	89.2*	-1.6	-13.6	-1.1	2.7	91.4*	-9.0	Scp1 DSF=-0.4
CNC(=O)c1cc2c(s1)-c1ccccc1CC2	-7.0	-13.5	0.2	0.0	0.3	.	.
CCOc1ccc(C2NCCc3cc(OC)c(OC)cc32)cc1OC (configuration not stated)	0.8	-10.7	1.6	-0.8	-1.5	.	.
Cc1ccc(C(=O)N2CCN(S(=O)(=O)c3cc(Br)ccc3Br)CC2)o1	67.6*	0.0	4.0	0.3	1.7	19.2	-0.2
SMILES	Scp-1 inhibitor	SUMO1-SIM PPI	DNMT1 block	LMPTP block	STEP inh	Scp1 confirm	MG interference	others
Nc1cc(=O)[nH]c(SCC(=O)Nc2cc(Cl)cc(Cl)c2)n1	-10.8	1.9	-7.4	-1.2	-1.2	-5.9	-3.2
CCCNC(=O)c1cn(CC)c2cc(N3CCN(C)CC3)c(F)cc2c1=O	-8.5	-0.1	-1.0	1.2	4.9	.	.
S=C(Nc1ccc(Cl)cc1)N1CCCC1	-5.2	0.3	-0.9	-0.6	3.9	.	.
CC(C)(C)C(=O)N1CCC2CC1c1cc(Cl)ccc12 (configuration not stated)	8.2	5.3	2.0	-1.5	-1.4	.	.
CCCCn1nnnc1C(c1cc2ccccc2o1)N1CCN(C(=O)OCC)CC1 (configuration not stated)	.	-0.2	.	-0.6	.	.	.
CCn1cc(C(=O)NCc2ccc(OC)cc2)c(=O)c2ccc(C)nc21	-4.7	-1.2	-0.5	-2.4	0.4	.	.
CC(C)c1ccc(-c2c(C#N)c(N)nc3c2CCCCC3)cc1	99.6*	1.0	2.9	-0.1	4.4	-4.9	-9.8
C=CCn1c(COc2ccccc2F)nnc1SCC(=O)NC(=O)NCc1ccco1	91.5*	1.3	41.5	6.2	-0.9	65.4*	1.7	Scp1 DSF=-7.0
CCCCN1CC(=O)N2[C@H]3c4ccccc4OC[C@@H]3[C@H](c3ccccc3)[C@]2(C)C1=O	-8.6	-1.4	1.9	0.1	-0.6	.	.
O=C(NCCc1ccccc1F)N[C@@H](Cc1ccccc1)C(=O)O	-4.5	-2.9	0.7	-2.4	-2.1	.	.
Cc1ccc(NC(=O)CN2C(=O)S/C(=C\c3ccc(C(=O)O)cc3)C2=O)cc1	26.3	-22.5	46.2	-0.1	1.2	.	.
C[C@@H]1CN([C@H](C)CO)C(=O)CCCn2nncc2CO[C@H]1CN(C)CC1CC1	.	2.8	3.5	-4.9	1.8	.	.
CC1=CC(C)C2COC(c3ccc[n+](C)c3)C1C2C (configuration not stated)	95.5*	-4.5	2.3	-1.5	-0.2	-3.2	-9.8
CCCCc1ccc(S(=O)(=O)Nc2cc(C)on2)cc1	69.5*	-4.5	0.5	-1.0	2.3	-19.1	-20.8
O=C(Nc1cc(Cl)ccc1N1CCOCC1)c1cnccn1	5.2	2.0	-0.8	-0.2	-1.3	.	.
